Assay [1] addresses Glutamate NMDA receptor. Nature of the assay: (§1) Compound was tested for NMDA receptor antagonistic activity by measuring its ability to inhibit depolarizations induced by 40 uM NMDA in rat cortical slice preparation. The class given is functional.
The target of assay [2] is Glutamate NMDA receptor. Nature of the assay: Binding affinity at N-methyl-D-aspartate glutamate receptor in rat cortical tissue by [3H]-CGS- 19755 displacement. The method, boiled down:
(§2)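 Displacement of radioligand from rat cortical tissue membranes: [3H]CGS 19755 for NMDA sites, [3H]kainic acid for kainate sites. Each determination run in triplicate unless otherwise indicated.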

Assay [3] concerns the target T1, Glutamate receptor ionotropic, AMPA (Rattus norvegicus, UniProt P19490+P19491+P19492+P19493). Nature of the assay: Binding affinity at Ionotropic glutamate receptor AMPA in rat cortical tissue by [3H]AMPA displacement.
Assay [4] has as its target T1, Glutamate receptor ionotropic, AMPA. Nature of the assay: Compound was tested for AMPA receptor antagonistic activity by measuring its ability to inhibit depolarizations induced by 40 uM quisqualic acid in rat cortical slice preparation. It is filed as functional. The method, boiled down:
(§3)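 Rat cortical slice (cortical wedge) preparation. Antagonism measured as inhibition of depolarizations evoked by 40 uM AMPA (a few cases 40 uM quisqualic acid instead) or 40 uM NMDA. Compounds were also applied alone to check for agonist activity.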

Assay [5] addresses Glutamate receptor ionotropic, kainate. Nature of the assay: Binding affinity at Ionotropic glutamate receptor kainate in rat cortical tissue by [3H]-kainic acid displacement. Put shortly:
as §2

For assay [6] the target is unchanged. The class given is functional.
Assay [7] concerns the target T1, Glutamate receptor ionotropic, AMPA. Nature of the assay: AMPA receptor antagonistic activity as inhibition of depolarizations induced by 40 uM AMPA in rat cortical slice preparation. It is filed as functional.
Assay [8] shares this target. Nature of the assay: Compound was tested for AMPA receptor antagonistic activity by measuring its ability to inhibit depolarizations induced by 40 uM AMPA in rat cortical slice preparation. The class given is functional. Put shortly: as §3
The target in assay [9] is Glutamate NMDA receptor (Rattus norvegicus) (UniProt P35439+Q00959+Q00960+Q00961+Q62645+Q8VHN2+Q9R1M7). The assay is described as §1. It is filed as functional. The method, boiled down: as §3

The structures appear in SMILES notation.

As for `O=C(O)[C@@H]1C[C@H]2C[C@@H](Cc3nnn[nH]3)CC[C@H]2CN1`, the IC50 (in general, the concentration needed to halve the response being measured) against Glutamate NMDA receptor [1] is 1.4 µM; on Glutamate NMDA receptor [2], 0.94 µM; in assay [3] it was 84.5 µM; in [4], over 100 µM; in assay [5] it was over 100 µM; in [6] it was over 100 µM.

Regarding `O=C(O)C1Cc2cc(CCc3nnn[nH]3)ccc2CN1` (stereo not drawn), the IC50 on Glutamate NMDA receptor [1] is over 100 µM; on Glutamate NMDA receptor [2] it was over 10 µM; in assay [3], over 100 µM; in assay [7], over 100 µM; in assay [5], over 10 µM; in assay [6], over 100 µM.

Regarding `O=C(O)[C@@H]1C[C@H]2C[C@@H](C(Cc3nnn[nH]3)c3ccccc3)CC[C@H]2CN1` (stereo partly drawn), the IC50 was 100 µM on Glutamate NMDA receptor [1]; 15.1 µM on Glutamate NMDA receptor [2]; 9.8 µM in assay [3]; 9 µM in [8]; over 100 µM in [5]; 23.6 µM in [6].

Regarding `CC(Cc1nnn[nH]1)[C@H]1CC[C@H]2CN[C@H](C(=O)O)C[C@H]2C1` (stereo partly drawn), the IC50 at Glutamate NMDA receptor [1] was over 100 µM; on Glutamate NMDA receptor [2], 53.2 µM; in assay [3], 3 µM; in [8], 6 µM; in assay [5] it was 35 µM; in assay [6] it was 58 µM.

Consider `O=C(O)[C@@H]1C[C@H]2C[C@@H](CCc3nn[nH]n3)CC[C@H]2CN1` [TEZAMPANEL ANHYDROUS], for which the half-maximal inhibitory concentration (IC50) is 61.3 µM against Glutamate NMDA receptor [1], 6 µM in assay [7], 247 µM in [5] and 31.7 µM in assay [6].

For the compound `O=C(O)[C@H]1C[C@H]2CC(CCc3nnn[nH]3)CC[C@H]2CN1` (stereo partly drawn), the IC50 against Glutamate NMDA receptor [1] is over 100 µM; at Glutamate NMDA receptor [2], over 10 µM; in assay [3], over 100 µM; in [7] it was over 100 µM; in assay [5] it was over 100 µM; in assay [6] it was over 100 µM.

For `O=CN(Cc1nn[nH]n1)[C@H]1CC[C@H]2CN[C@H](C(=O)O)C[C@H]2C1`, the IC50 at Glutamate NMDA receptor [2] is over 100 µM; in assay [3], 23.1 µM; in assay [5], over 100 µM.

As to `O=C(O)[C@@H]1C[C@H]2C[C@H](CCc3nnn[nH]3)CC[C@H]2CN1`, the IC50 on Glutamate NMDA receptor [2] is 60.6 µM; in assay [3], 59.6 µM; in assay [7], over 100 µM; in [5], 180 µM; in [6], over 100 µM.

Turning to `O=C(O)[C@@H]1C[C@H]2C[C@H](OCc3nn[nH]n3)CC[C@H]2CN1`, the IC50 was 13.6 µM at Glutamate NMDA receptor [1]; 5.3 µM at Glutamate NMDA receptor [2]; over 100 µM in [3]; over 100 µM in assay [7]; over 100 µM in [5]; over 100 µM in assay [6].

Turning to `CN(Cc1nn[nH]n1)[C@H]1CC[C@H]2CN[C@H](C(=O)O)C[C@H]2C1`, the IC50 at Glutamate NMDA receptor [1] is over 100 µM; on Glutamate NMDA receptor [2], 65.8 µM; in assay [3], over 100 µM; in assay [7], over 100 µM; in assay [5], over 100 µM; in [6] it was over 100 µM.

`O=C(O)[C@@H]1C[C@H]2C[C@@H](CCCc3nnn[nH]3)CC[C@H]2CN1`: the IC50 against Glutamate NMDA receptor [1] was over 100 µM; at Glutamate NMDA receptor [2], 27 µM; in assay [3], 16.8 µM; in assay [4], 22 µM; in assay [5], 18.7 µM; in assay [6] it was over 100 µM.

Regarding `O=C(O)[C@@H]1C[C@H]2C[C@@H](OCc3nn[nH]n3)CC[C@H]2CN1`, the IC50 against Glutamate NMDA receptor [1] is 28.3 µM; on Glutamate NMDA receptor [2], 5.9 µM; in assay [3] it was 24 µM; in [7], 29.5 µM; in [5], 55 µM; in [6], over 100 µM.

Turning to `O=C(O)[C@@H]1C[C@H]2C[C@@H](CCCCc3nnn[nH]3)CC[C@H]2CN1`, the IC50 was over 100 µM against Glutamate NMDA receptor [1]; over 100 µM on Glutamate NMDA receptor [2]; 57 µM in assay [3]; 27.6 µM in [7]; over 100 µM in assay [5]; under 100 µM in assay [6].

Take `O=C(O)[C@@H]1C[C@H]2C[C@@H](CCc3nnn[nH]3)CC[C@@H]2CN1`: the IC50 (against Glutamate NMDA receptor [1]; at Glutamate NMDA receptor [2]; in [3]; in [7]; in assay [5]; in [6]) was over 100 µM throughout.

With `O=C(O)[C@@H]1C[C@H]2C[C@@H](c3nnn[nH]3)CC[C@H]2CN1`, the IC50 at Glutamate NMDA receptor [1] was 7.5 µM; in assay [3], 12.8 µM; in [7], 40.9 µM; in assay [5] it was 31.8 µM; in assay [6], over 100 µM.

With `O=C(O)[C@@H]1NCC[C@H]2CC(CCc3nnn[nH]3)CC[C@H]21` (stereo partly drawn), the half-maximal inhibitory concentration (IC50) on Glutamate NMDA receptor [2] is 12.8 µM; in assay [3], over 100 µM; in assay [7], over 100 µM; in [5], over 100 µM; in assay [6], over 100 µM. For the same compound, in assay [9], the inhibition (commonly how much of the control response was suppressed) turned out to be 50%.

In the case of `CC(C[C@H]1CC[C@H]2CN[C@H](C(=O)O)C[C@H]2C1)c1nnn[nH]1` (stereo partly drawn), the IC50 at Glutamate NMDA receptor [2] was over 100 µM; in assay [3], 4.21 µM; in assay [5], 27.3 µM.

In the case of `O=C(O)[C@@H]1C[C@H]2C[C@@H](NCc3nn[nH]n3)CC[C@H]2CN1`, the IC50 on Glutamate NMDA receptor [1] was 33.4 µM; at Glutamate NMDA receptor [2], 11.5 µM; in assay [3], over 100 µM; in assay [7], 69.3 µM; in assay [5], over 100 µM; in assay [6] it was over 100 µM.

The record behind these values is ChEMBL document CHEMBL1129328, “Structure-activity studies of 6-(tetrazolylalkyl)-substituted decahydroisoquinoline-3-carboxylic acid AMPA receptor antagonists. 1. Effects of stereochemistry, chain length, and chain substitution” (J Med Chem, 1996).
